This data set relates to MS2 coat protein. As to the kind of experiment: apparent Kd, MS2 coat protein; higher = weaker binding; RNA-MaP array; FMN 200 µM where present. Put shortly: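 Apparent Kd: the median of filtered binding-curve fits from single clusters. Designs were transcribed on Illumina sequencing-chip clusters by stalled E. coli RNA polymerase and titrated with SNAP-549-labelled MS2 coat protein from 0.7 or 1.5 nM, doubling to 3 µM, in 100 mM Tris-HCl pH 7.5, 80 mM KCl, 4 mM MgCl2, BSA, DTT, yeast tRNA and Tween-20. Each series ran without and then with constant ligand, and green signal was normalised to red-channel RNA signal and control-cluster median Fmax.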

The mark [1] stands for this setting: designed as: ON switch for flavin mononucleotide, no ligand.
[2] abbreviates: ligand present: flavin mononucleotide, designed as: ON switch for flavin mononucleotide.
[3] abbreviates: designed as: OFF switch for flavin mononucleotide, no ligand.
[4] abbreviates: ligand present: flavin mononucleotide, designed as: OFF switch for flavin mononucleotide.

By apparent Kd is commonly meant the concentration giving half-maximal binding under the conditions of the assay. For the sequence “AUAUGAUAGAUAGGAUAUACAGAUGAAUAAUAAGUAGAAGGAUCAAAUGGGAAUUAUACAUGAGGAUCACCCAUGUUUUUGAAU”, the “apparent Kd” value under setting [1] stood at 45 nM and the “apparent Kd” value under setting [2] was determined as 33.6 nM.

Take “GCAGCUAAUGCAGGAUAUCAGCACGUGUAGUGCUGAGAAGGGCACAUGAGGAUCACCCAUGUGAUCAAUUAAUUUUAAUGCUGC”: the “apparent Kd” value runs as follows: under setting [3], 29 nM; under setting [4], 159 nM.

As for “UUCCUCGUUGUGAGGAUAUCGUCCGUGUUUUGUUACGAGAAGGCACAUGAGGAUCACCCAUGUUACUUGAUGUU”, the “apparent Kd” value runs as follows: under setting [3], 18.7 nM; under setting [4], 110 nM.

Take “GUGUACGGAGGAUAUAUAUGGGCAGGCUGACCUGCAGCUUCACAUGAGGAUCACCCAUGUAGAAGGCUGUGCAC”: the “apparent Kd” value runs as follows: under setting [3], 31.6 nM; under setting [4], 132 nM.

“AAAAAGGGAGGAUAUACAUGAGUAGAUCGUGUAAAAAAAAUACAUGAGGAUCACCCAUGUAGAAGGCCCAAAAA”: the “apparent Kd” value under setting [3] was determined as 231 nM and the “apparent Kd” value under setting [4] amounted to 88.2 nM.

As to “GUAUAUAUUACAUGAGGAUCACCCAUGUCAGAACGGGUAAUCAGAAGGUAUUAUUAGAGAAAGAGUAAGGAUAUGAUUAUAUAC”, the “apparent Kd” value worked out at 622 nM under setting [1] and 181 nM under setting [2].

As to “GUAACUUAUGUCAGGAUAUUACACGCAUUGCGUGGUGAGAAGGGACAUGAGGAUCACCCAUGUCCGGAUGCGGG”, the “apparent Kd” value reads like this: under setting [3], 39.8 nM; under setting [4], 62.6 nM.

Take “CGCUAAUAAAUAGUAAUAAUUGUACAGGAUAUGUUACAUGAGGAUCACCCAUGUAUUGGGUUUAAACAGAAGGGUAUAUUAGCG”: the “apparent Kd” value under setting [3] came out at 261 nM and the “apparent Kd” value under setting [4] worked out at 126 nM.

Take “GGGUCCGCUCGAGGAUAUAGCUGCAUGUAGUGUCCUGAGGCACAUGAGGAUCACCCAUGUGUAGGCUAGAAGGCGACGGACACU”: the “apparent Kd” value is, setting by setting: under setting [3], 50 nM; under setting [4], 114 nM.

Take “UGAUCGAGAGAUCUUAGAUUCUGGUAGGAUAUACAUUAUGUUAAAAUUACAUGAGGAUCACCCAUGUAGAAGGACUAGAGUCUA”: the “apparent Kd” value came to 6.13 nM under setting [3] and 9.12 nM under setting [4].

“GCAAUAGCAUGAGGAUAUGUUGGAGUUUAGACAGCAGAAGGCAUGUCAUAAGACAUGAGGAUCACCCAUGUAGUUACAAUGGCA”: the “apparent Kd” value under setting [1] was 22.6 nM and the “apparent Kd” value under setting [2] amounted to 11.5 nM.

Regarding “GGGUACAUUGGAGGAUAUCAUGUAAAUACAUGAGGAUCACCCAUGUCGAUGGAGACAUCGGAGAUUGAGAAGGCCGAUGUACCG”, the “apparent Kd” value by setting is: under setting [1], 183 nM; under setting [2], 9.08 nM.

On to “AGAUUUGUACAUGAGGAUCACCCAUGUUAAUAGGUGGUUGUCAGAAGGCAUUAUUAGAGUUUUAAUGAGGAUAUGAAUUUACAA”, for which, under setting [2], the “apparent Kd” value is 541 nM.

Regarding “ACAGAGCUUGACAUGAGGAUCACCCAUGUUAGAUUGUUAUGUCAGGAUAUUGUCUAGCAACUAGACAAGAAGGGAUGCUCUGUG”, the “apparent Kd” value under setting [1] worked out at 364 nM and the “apparent Kd” value under setting [2] is 56 nM.

Consider “UUGGACGUCGUAGGAGAUGUAGGAUAUUCCUACAUGAGGAUCACCCAUGUUGACAUGGAAGAAGGACAGAAGGACGAUGUCCAU”, for which the “apparent Kd” value runs as follows: under setting [1], 294 nM; under setting [2], 8.27 nM.

Regarding “AGCUGUGGCCGAGGAUAUACAUCCUUUAUAACCGAUGAAUAUCAUCGGACAUGAGGAUCACCCAUGUAGAAGGCGGUCUCAGCA”, the “apparent Kd” value under setting [3] amounted to 149 nM and the “apparent Kd” value under setting [4] turned out to be 750 nM.

With “GCAAAGCCUGACAUGAGGAUCACCCAUGUUAGAUUGUUAUGUCAGGAUAUUGUCUAGCAACUAGACAAGAAGGGAUGCUCUGCG”, the “apparent Kd” value runs as follows: under setting [1], 744 nM; under setting [2], 215 nM.

For the sequence “GCAGCGCUUGACAUGAGGAUCACCCAUGUUAGAUUGUUAAGUCAGGAUAUAGUCUAGAAACUAGACUAGAAGGGAUUUGCUGCU”, the “apparent Kd” value under setting [1] came out at 7.18 nM and the “apparent Kd” value under setting [2] amounted to 6.14 nM.

With “GUAAAUCAUGUAGGAUAUGCAUGGCGAAGCUACGCAGAAGGACAUGAGGAUCACCCAUGUGCUAGCUACCGAGUUCGGUGGCAA”, the “apparent Kd” value is, setting by setting: under setting [3], 77.1 nM; under setting [4], 354 nM.

As for “GGAUAGGACAGAGGAUAUACGUGCUAGAGAUAAUAGCAAAAUUUCCUCACAUGAGGAUCACCCAUGUAGAAGGCUGUCCUAUCG”, the “apparent Kd” value reads like this: under setting [3], 19.5 nM; under setting [4], 250 nM.

For “AUGUUACAUGAGGAUCACCCAUGUGAGGAUAUGUGUAUCCCUAAAAAAGUGUGGGACCAUAGAAGGUACUUGGA”, the “apparent Kd” value by setting is: under setting [3], 59.2 nM; under setting [4], 58.6 nM.

Consider “GUAGCAUACCGAGGAUAUUCAUACCCGAAAGGGACAUGAGGAUCACCCAUGUGGCGAAAGCCUUGGGAGAAGGCGGAAUGCUAC”, for which the “apparent Kd” value came out at 580 nM under setting [1] and 24.4 nM under setting [2].

Consider “AAAUAAACUACCAAAAUAUCCUCACAUGAGGAUCACCCAUGUCAGGAUAUUUGUCCUAAAAGGACAGAGAAGGGACGUGGUAGA”, for which the “apparent Kd” value came out at 5.63 nM under setting [3] and 10.7 nM under setting [4].

Consider “AUAGAAGUCUAGAAGGACCUAGCUGUAUACCGUCGAGGUAUAUAGCUAGGUAGGAUAUGGGACAUGAGGAUCACCCAUGUGUUG”, for which the “apparent Kd” value stood at 32.9 nM under setting [1] and 9.19 nM under setting [2].

“CAUCCGAAUGAGAAGGGUCACAUGAGGAUCACCCAUGUGACCUCAUCGAUGACAGGAUAUCAUGGGUGGCAGUGUAAAGUUGGC”: the “apparent Kd” value by setting is: under setting [3], 6.6 nM; under setting [4], 7.04 nM.

Consider “ACAAUAAAGGGUCUGGUUCCAUACAUGAGGAUCACCCAUGUCAAGGAUAUAACGGACGGGCGCCGUUAGAAGGUGACGACUGCG”, for which the “apparent Kd” value under setting [3] turned out to be 132 nM and the “apparent Kd” value under setting [4] was 401 nM.

On to “GUUGGCGUAGAAGGAUAUUGGUGAUGCGUCUUGUACAUGAGGAUCACCCAUGUCACUCUGCACGCCGAGAAGGUCUGCAAAUGG”, for which the “apparent Kd” value turned out to be 110 nM under setting [1] and 87.6 nM under setting [2].

As for “UAAAUUUUGUAAGGAUAUACACGAGAUUCAAGUGUAGAAGGUACUUACAUGAGGAUCACCCAUGUAUACAUGGAUAAUAGAUAU”, the “apparent Kd” value runs as follows: under setting [1], 436 nM; under setting [2], 141 nM.

Take “CGGGUCUGAGGAUAUCCAUCUUCAUACAUGAGGAUCACCCAUGUUUACCCUUGGGUUCCCGGAGAAGGCAGUUUUC”: the “apparent Kd” value amounted to 60.9 nM under setting [3] and 56.4 nM under setting [4].

With “GGUACCAUCACAGGAUAUGCAAUCCUUUGGGUUGCAGAAGGGUGUAACAUGAGGAUCACCCAUGUGGUGCCAGGGCGUGAGCCC”, the “apparent Kd” value is, setting by setting: under setting [1], 423 nM; under setting [2], 44.5 nM.

Take “CCUCUACAUGAGGAUCACCCAUGUGAGGAUAUCUCGGAGCAGCCACUUAAAGCACUCCAGAGAAGGCACGUGUA”: the “apparent Kd” value under setting [3] was 15.3 nM and the “apparent Kd” value under setting [4] came to 22.8 nM.

In the case of “AUGGUUCACUCAGGAUAUGUAUCACCUCGUUACCAACAUGAGGAUCACCCAUGUCCGUGGCUCGGACAGAAGGGAGAAGAACCG”, the “apparent Kd” value under setting [1] was found to be 581 nM and the “apparent Kd” value under setting [2] came out at 232 nM.

For the sequence “CGUAUAUGGGAGAAGGCAUGUCCCAAAGGGCCAUGAGGAUAUCCUAAGUGUACGCUUUGCGACAUGAGGAUCACCCAUGUAGCA”, the “apparent Kd” value under setting [1] is 7.07 nM and the “apparent Kd” value under setting [2] worked out at 5.75 nM.

Take “AUUUUAAUGUCAGGAUAUAUUAGUUUUUACAUAGUAGAAGGGAUAAUUAUACUCAUGUACAUGAGGAUCACCCAUGUUAAAUAU”: the “apparent Kd” value by setting is: under setting [1], 139 nM; under setting [2], 44.5 nM.

For “AAAAAACAUGAGGAUCACCCAUGUGAGGAUAUUAAAAAUAAGAAGGCAUAAAAAAAAAUAAGAAGGCACAUGAA”, the “apparent Kd” value runs as follows: under setting [3], 31.7 nM; under setting [4], 44.8 nM.

On to “CUGUUAUAGGUCCAUUUUUUCAACAUGAGGAUCACCCAUGUGCAGGAUAUCGUGAUAAUUUUCAUCGAGAAGGGCAUAGUCACG”, for which the “apparent Kd” value is 24.9 nM under setting [3] and 40.1 nM under setting [4].

In the case of “CCUUUUGUAUAAGGAUAUGUAACAAGGUAUAGAUUGGUAGGAUUUGUGCUUACAGAAGGUAUACAUGAGGAUCACCCAUGUCGA”, the “apparent Kd” value worked out at 23.1 nM under setting [3] and 59.5 nM under setting [4].

For the sequence “CUAUAUAAUACCUCAUGUACAUGAGGAUCACCCAUGUUAACUUAGGAUAUAUUUAUAUUAAUAGAGUAGAAGGAAGUACUAUUU”, the “apparent Kd” value reads like this: under setting [3], 22.1 nM; under setting [4], 17.4 nM.

For the sequence “UCAUGUCCUGAGGAUAUGUAGCGGAUAAACGCAACAGAAGGCAGGACAUGAGGAUCACCCAUGUGUGCCUUCUA”, the “apparent Kd” value by setting is: under setting [3], 96.6 nM; under setting [4], 14.2 nM.

With “UUGGACGUGGUAGGAUAUGUAGGAUAUUCCUACAUGAGGAUCACCCAUGUUGACAUGGAAGAAGGACAGAAGGACGAUGUCCAU”, the “apparent Kd” value was found to be 112 nM under setting [1] and 35 nM under setting [2].

Consider “GGGUACAUGGGAGGAUAUCCUCAAGAGACAUGAGGAUCACCCAUGUAUUAUAAGCCGAAAGGCAUGGAGAAGGCCCAUGUACCG”, for which the “apparent Kd” value is 62 nM under setting [1] and 19.1 nM under setting [2].

On to “GGUGGUCUUGUGAGGAUAUGGUUGGAUGCAUAUGAUCAGAAGGCACAUGAGGAUCACCCAUGUGGAAUACCACU”, for which the “apparent Kd” value under setting [3] came out at 37.3 nM and the “apparent Kd” value under setting [4] was determined as 234 nM.

On to “ACCAACAGGGUUGGUACCGGCGCGCAGGAUAUGCUUGCCUACAUGAGGAUCACCCAUGUCUAAAUGCAGAAGGGUGAGCUGAGC”, for which the “apparent Kd” value under setting [1] was 193 nM and the “apparent Kd” value under setting [2] was 114 nM.

Consider “CUUCUGUAAGGAUAUGUAAAUUGCUGACCACACCAGCACCGGCAGAAGGUACAUGAGGAUCACCCAUGUGGGUU”, for which the “apparent Kd” value runs as follows: under setting [3], 240 nM; under setting [4], 148 nM.

For the sequence “AGCAUGGUAGGAUAUACGGAACAUUAGGGUUUGUUGUGUGGACAUGAGGAUCACCCAUGUAGAAGGGCCGUGCA”, the “apparent Kd” value is, setting by setting: under setting [3], 34 nM; under setting [4], 80.4 nM.

For “CAGGUAGCUACAGGAUAUACACGUCUGGAUAAACCAGACGAAUAACCCACAUGAGGAUCACCCAUGUAGAAGGGUAGCUGCCUG”, the “apparent Kd” value is, setting by setting: under setting [3], 15.4 nM; under setting [4], 21.3 nM.

As to “AAGACUAGAGGAUAUACAUGAGGAUCACCCAUGUAACUGUCAGGAGACUGACGGAGAUGUAGAAGGCUAGUCAA”, the “apparent Kd” value amounted to 17 nM under setting [3] and 34.1 nM under setting [4].

For the sequence “UGAGCCUCGUGAGGAUAUACAUGAGGAUCACCCAUGUAAUAAAGUGAGCGGAGGAAACUCCGAAUGUAGAAGGCACGAGGCUCA”, the “apparent Kd” value runs as follows: under setting [3], 26 nM; under setting [4], 186 nM.

The record behind these values is the EternaBench riboswitch data.
